Key:
Rattus norvegicus [1] = test: Inhibition of histamine stimulated gastric acid secretion in lumen perfused anaesthetized rats after 1 mg/kg intravenous dose; format: functional; details: Stomach
Outline: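 Male SD rats (~250 g), fasted 24 h, urethane 1.25 g/kg ip. Stomach lumen perfused with saline; perfusate titrated with 25 mM NaOH. Histamine infused iv at 3 mg/kg/h. At plateau, compound given iv at 1 mg/kg. Result expressed as maximal inhibition of acid output; n = 2.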

[2] = molecular target: Histamine H2 receptor (Cavia porcellus) (UniProt P47747); test: H2 receptor antagonistic activity against histamine stimulated chronotropic response in isolated guinea pig right atrium at 1x10E-6 g/mL.; format: functional, tissue-based; details: Cardiac atrium
Sequence of Histamine H2 receptor (Cavia porcellus) (P47747 whole entry): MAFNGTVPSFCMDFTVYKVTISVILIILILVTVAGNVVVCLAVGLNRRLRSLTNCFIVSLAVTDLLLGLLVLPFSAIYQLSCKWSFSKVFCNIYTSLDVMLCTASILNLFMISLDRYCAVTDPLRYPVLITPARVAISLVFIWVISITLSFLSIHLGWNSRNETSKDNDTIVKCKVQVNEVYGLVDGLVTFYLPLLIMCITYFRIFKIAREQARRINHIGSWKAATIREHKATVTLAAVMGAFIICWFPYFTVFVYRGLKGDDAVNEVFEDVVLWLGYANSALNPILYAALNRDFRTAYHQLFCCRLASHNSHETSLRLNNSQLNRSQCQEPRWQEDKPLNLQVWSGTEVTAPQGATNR
Outline: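 Guinea pig atrial strip under 0.3–0.6 g tension in Tyrode solution, 30 °C, gassed with 95% O2-5% CO2. Beating rate recorded. Histamine HCl 1 × 10-6 g/mL given; after washout, test compound added (single-concentration screen 1 × 10-6 g/mL) and histamine response compared before and 30 min after dosing. IC50 from three doses by probit analysis, three atria per dose.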

Rattus norvegicus [3] = test: Evaluated against aspirin induced gastric lesions in rats after peroral dose of 100 mg/kg; format: functional; details: Stomach, route oral
Outline: (§1)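 Male SD rats (~200 g), fasted 24 h. Test compound given orally in 0.1% MC, then aspirin 200 mg/kg in 0.2 N HCl/0.1% MC (10 mL/kg) orally 30 min later. Rats killed 1 h after aspirin. Ulcer index is the summed lesion length (mm); % inhibition is relative to controls. Seven rats per group for screening; ED50 by probit from three doses, ten rats per dose.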

Canis familiaris [4] = test: Evaluated against tetragastrin stimulated gastric acid secretion in conscious Hiedenhain-pouch dogs at a dose of 0.32 mg/kg, po; format: functional; details: Canis lupus familiaris, Stomach
Outline: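 Beagle Heidenhain-pouch dogs, 8–13 kg, oral dosing. Acid concentration titrated to pH 7 with 0.1 N NaOH; total acid output is volume × concentration. Change is relative to predosing output. ED50 by probit from three or four doses, three or four dogs per dose.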

Rattus norvegicus [5] = test: Inhibition of aspirin induced gastric lesions in rats after peroral dose of 32 mg/kg; format: functional; details: Stomach, route oral; outline: as §1
Canis familiaris [6] = species on record: Canis familiaris; test: animal or person; details: Canis lupus familiaris, Stomach, po, read-out: Inhibition

SMILES | inhibition in vivo at 1 mg/kg (Rattus norvegicus [1]) | inhibition [2] | inhibition in vivo at 100 mg/kg (Rattus norvegicus [3]) | inhibition in vivo at 0.32 mg/kg (Canis familiaris [4]) | inhibition in vivo at 32 mg/kg (Rattus norvegicus [5]) | inhibition in vivo at 22 mg/kg (Canis familiaris [6])
CC(=O)OCC(=O)NCCCOc1cccc(CN2CCCCC2)c1 [ROXATIDINE ACETATE] | 84% | 76% | 31% | 58% | – | –
CN/C(=N\CCSCc1nc[nH]c1C)NC#N [CIMETIDINE] | 53% | 43% | – | – | 33% | 22%
